Shown is part of a subset that was picked to be rich in hits.
Mdm2 ligase inh – blocks human Mdm2 ubiquitin ligase activity. Q00987. cell-based MDM2 ubiquitination luciferase reporter, 2 h; 0 = plate control, 100 = twice control, blank-subtracted. signal enhancement, % at 5 µM. 0.11% of 210,000 active;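 active = signal enhancement of 30% or more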;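 note: luminescence tracks abundance of the self-degrading MDM2-luciferase fusion protein; higher signal means inhibition of MDM2 E3 ligase activity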
Target sequence (Q00987 whole entry, looked up, the tested form may be a part): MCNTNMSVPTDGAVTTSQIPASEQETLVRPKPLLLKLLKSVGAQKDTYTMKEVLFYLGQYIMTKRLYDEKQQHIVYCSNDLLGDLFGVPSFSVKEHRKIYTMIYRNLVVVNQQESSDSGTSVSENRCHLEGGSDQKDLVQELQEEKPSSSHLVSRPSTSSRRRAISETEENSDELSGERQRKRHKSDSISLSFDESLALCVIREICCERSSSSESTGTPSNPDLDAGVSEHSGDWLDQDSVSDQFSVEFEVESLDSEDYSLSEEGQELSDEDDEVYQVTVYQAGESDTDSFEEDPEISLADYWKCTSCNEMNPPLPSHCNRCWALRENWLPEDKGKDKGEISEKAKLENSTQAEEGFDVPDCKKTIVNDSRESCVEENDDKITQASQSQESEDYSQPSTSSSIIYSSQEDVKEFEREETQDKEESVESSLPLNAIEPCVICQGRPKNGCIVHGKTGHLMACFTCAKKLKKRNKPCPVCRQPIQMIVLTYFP
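test system = mammalian cells stably expressing self-ubiquitinating, self-degrading MDM2 E3–luciferase fusion | quantity = 2000 cells/well | incubation = cell settling 4 h, compound treatment 2 h, both 37 °C | signal = luminescence with SteadyLite reagent, 15 min at room temperature | evaluation = % enhancement relative to plate controls after blank subtraction | benchmarks = plate controls and plate blanks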
pCIP destab – p/CIP protein destabilization; F442A p/CIP-EGFP cells, EGFP fluorescence, 16 h; decrease of EGFP signal, % at 10 µM; 0.01% of 290,000 active;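 active = EGFP signal decrease of at least 30% at 10 µM or well 3 SD below plate mean, unless failing retest; inactive = the rest, including hits failing retest or dose response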
Lipid droplet – hepatic lipid droplet formation modulation. AID 1656. inhibition, % at 6.5 µM. AML12 mouse hepatocytes, oleate lipid droplets, BODIPY imaging. 0.4% of 240,000 active;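 active = lipid droplet intensity inhibited by at least 50%, with more than 500 cells counted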
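Material: mouse AML12 hepatocyte cell line, fixed after treatment; Timing: compound with oleate, overnight; Technique: high-content imaging of BODIPY-stained droplets and DAPI nuclei; Probe or stimulus: oleate, 100 µM final; Dosing: compound at 6.5 µM only.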
Lipid drop inh – hepatic lipid droplet formation inhibition, confirmed. 65% of 870 active. inhibition, % at 5.2 µM. AML12 mouse hepatocytes, BODIPY lipid droplet imaging; droplets induced with 100 µM oleic acid. shares compounds with Lipid droplet. AID 463183;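 active = inhibition of lipid droplet metric at least 50%, with more than 300 cells in each of four replicates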;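 note: plate controls were DMSO with oleic acid for no effect and 5 µM Triacsin-C for full effect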
AML12 tox img – toxic to AML12 mouse hepatocytes in counter-screen. AID 463200. 3% of 870 active. z-score at 5 µM. DAPI nuclear morphology cytotoxicity imaging; stronger effect = higher value; cells fed 100 µM oleate overnight. shares compounds with Lipid droplet; in the data active = z-score above about 6.3;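 note: compound exposure lasted overnight at 37 °C before fixation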
AML12 tox conf – AML12 hepatocyte cytotoxicity, confirmed; 530 tested, under 10 active; AML12 mouse hepatocyte viability, ATP luminescence; cells loaded with 100 µM oleic acid; shares compounds with Lipid droplet; cytotoxicity, % at 50 µM; AID 463219;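 active = cytotoxicity above 50% in each of four replicates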;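 note: compound exposure lasted overnight at 37 °C before the ATP read; 0% = DMSO-treated cells and 100% = wells with no cells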
Starred values were filed as active, the others as inactive; . = no result shown.

SMILES	Mdm2 ligase inh	pCIP destab	Lipid droplet	Lipid drop inh	AML12 tox img	others
CCCCNC(=O)C1CCN(C(=O)Nc2ccc(C)cc2)CC1	-5.7	-17.0	61.5*	57.3*	0.845
CC(NC(=O)c1cnccn1)c1ccc(S(N)(=O)=O)cc1 (centres undefined)	-10.9	-6.1	8.9	.	.
COc1ccc(C(=O)C2CCCN(C(=O)Cn3nc(C)cc3C)C2)cc1F (centres undefined)	-9.2	-8.6	-4.3	.	.
CCC(C(=O)NCc1cccc(C)c1)n1nc(C)c2c(C)n(-c3ccccc3)nc2c1=O (centres undefined)	.	2.4	64.0*	78.2*	-0.533	AML12 tox conf=21.6
COc1ccc(CCNC(=O)Cc2ccccc2)cc1OC	.	3.2	-1.7	.	.
O=C(NCc1ccc(C(=O)O)cc1)OCc1ccccc1	-14.5	0.6	63.0*	14.5	0.00193
COC(=O)/C=C/c1c(C)nc(NCc2ccccc2)nc1Cl	.	3.3	9.2	.	.
CCN(C(=O)COc1ncnc2sccc12)c1ccccc1	-9.0	-8.6	-10.6	.	.
O=C(CCNC(=O)C1CCN(S(=O)(=O)c2ccccc2)CC1)NCc1ccc(Cl)cc1Cl	.	-17.7	55.8*	75.1*	-0.396	AML12 tox conf=12.4
CCCOc1cccc(-c2cc(C(=O)NN)c3ccccc3n2)c1	-19.9	-6.2	0.5	.	.
O=C(c1ccccc1)c1ccc(NCCCn2ccnc2)c([N+](=O)[O-])c1	.	-1.2	-7.4	.	.
O=C(Nc1ccc(Br)cc1)c1cccc(OC(=S)N2CCOCC2)c1	.	-17.0	54.1*	89.0*	0.815	AML12 tox conf=20.2
CCn1cc(C(=O)N[C@@H](CCSC)C(=O)NCCCn2ccnc2)c(=O)c2cc3c(cc21)OCO3	.	-3.0	-19.3	.	.
O=C1CC(/C=C/c2ccccc2)(C(=O)NC2CCCC2)N1c1ccc(S(=O)(=O)N2CCCC2)cc1 (centres undefined)	.	-12.0	89.5*	83.6*	-0.807
CC1CC(C)CN(C(=O)CSCC(=O)Nc2nc(-c3cccs3)cs2)C1 (centres undefined)	-9.8	-7.3	56.5*	108.5*	-0.111	AML12 tox conf=9.1
O=C(CCNc1n[nH]c(=O)[nH]c1=O)N/N=C/c1ccc(C(F)(F)F)cc1	-1.6	-2.4	-3.6	.	.
O=C(NCc1ccccc1Cl)c1ccc2nnsc2c1	-4.8	0.0	7.3	.	.
COc1cccc(NC(=O)N2CCCC2C(=O)Nc2ccc3c(c2)OCO3)c1 (centres undefined)	-4.7	0.4	22.1	.	.
CS(=O)(=O)N(Cc1ccccc1)c1ccccc1C(=O)N1CCN(c2ccccc2)CC1	-13.3	-9.7	-12.7	.	.
O=c1[nH]cnc2sc3c(c12)CCN(Cc1ccccc1)C3	-15.0	-12.5	54.7*	24.5	-0.0109
CCOc1ccc(CCNC(=O)COc2cc(=O)n(C)c3ccccc23)cc1OCC	-13.1	-10.8	99.6*	100.7*	-0.381	AML12 tox conf=7.6
Cc1ccc(NC(=O)CSc2nnc(C)c(=O)n2N)cc1	3.3	-8.0	45.4	.	.
CC1CC(C)CN(C(=O)c2ccc3c(c2NCCO)C(=O)c2ccccc2C3=O)C1 (centres undefined)	-5.7	33.8	91.4*	114.7*	-0.984	AML12 tox conf=37.3
OCCC1CN(Cc2ccncc2)CCN1C1CCCC1 (centres undefined)	7.1	9.6	11.2	.	.
COc1cc(NC(=O)CCCNC(=O)Cn2cnc3sc(C)c(C)c3c2=O)cc(OC)c1OC	.	3.7	-6.1	.	.
SMILES	Mdm2 ligase inh	pCIP destab	Lipid droplet	Lipid drop inh	AML12 tox img	others
Cc1cc(Br)ccc1NC(=O)CN(C)C(=O)c1cc(S(=O)(=O)N(C)C)ccc1N1CCCC1	.	-11.1	-60.1	.	.
N#CCCn1cc(C(=O)Nc2ccc(C(=O)O)cc2)c(-c2cccc(Br)c2)n1	.	-0.3	2.4	.	.
NC(=O)CC(NC(=O)Cc1cccc2ccccc12)c1ccc(N2CCc3ccccc3C2)c([N+](=O)[O-])c1 (centres undefined)	-2.7	-2.7	26.0	.	.
Cn1cc(S(=O)(=O)N2CCCC(C(=O)O)C2)cn1 (centres undefined)	-22.2	3.0	32.8	.	.
COc1ccc(NC(=O)Nc2cc(C)ccc2OC)cc1	0.5	-2.6	-4.5	.	.
CCOc1ccc(NC(=O)N2CCCC2C(=O)NCc2ccco2)cc1 (centres undefined)	.	-6.8	17.4	.	.
CC(=O)OCC(=O)[C@@]1(O)CC[C@H]2[C@@H]3CCC4=CC(=O)CC[C@]4(C)[C@H]3[C@@H](O)C[C@@]21C	.	4.4	50.4*	23.7	0.654
O=C(NCC1CCCO1)C1CC(=O)N(c2ccc(Cl)cc2)C1 (centres undefined)	.	3.0	10.0	.	.
COc1ccc(-c2cc(C(F)(F)F)nc(SCCC(=O)NCc3ccccc3)n2)cc1	-12.3	-17.4	61.7*	-5.6	0.129
CCn1c(=O)cc(OCC(=O)NCCc2ccc(OC)c(OC)c2)c2ccccc21	-0.8	-7.6	-2.7	.	.
Cc1oc2c(cc(NS(=O)(=O)c3cccs3)c3ccccc32)c1C(=O)OC(C)C	-1.8	-10.3	68.1*	88.9*	0.021	AML12 tox conf=5.4
Cc1nnc(NC(=O)CSc2nc3ccccc3o2)s1	-11.6	3.5	-6.4	.	.
COc1cc(N2CCCC2)c(OC)cc1/C=C(/C#N)c1ccc(F)cc1	-4.0	-48.5	50.1*	41.0	0.664
O=c1[nH]c(Cc2ccccn2)nc2scc(-c3ccccc3Cl)c12	-18.1	-3.5	-16.5	.	.
O=C(Cn1c(=O)n(CC2CCCO2)c(=O)c2ccccc21)c1ccc(Cl)c(Cl)c1 (centres undefined)	-70.9	-9.3	5.5	.	.
COc1ccc(S(=O)(=O)N2CCOCC2)cc1NC(=O)c1ccccc1C	.	5.0	51.2*	-13.4	-0.585
COc1ccc(OC)c(NC(=O)CCC(=O)Oc2ccc(C)cc2)c1	.	14.3	-10.5	.	.
Nc1ccc(N(CCO)CCO)cc1	-1.8	-1.3	-2.5	.	.
CCCn1c(O)c(C=Nc2ccccc2)sc1=S	-5.0	-3.6	-1.9	.	.
Nc1ccc(S(=O)(=O)Nc2ccc(Cl)nn2)cc1	3.3	-3.4	8.1	.	.
Cc1ccc(C)c(NC(=O)CCN2CCN(CCO)CC2)c1	.	-1.7	-1.1	.	.
CC(C)[C@H](NC(=O)C1CCN(S(=O)(=O)c2ccccc2)CC1)C(=O)NCc1ccc(F)cc1	.	-4.0	-2.4	.	.
CCN(C(=O)Cn1c(=O)oc2ccccc21)c1ccc(C)c(C)c1	.	-11.7	-8.1	.	.
CCC1(c2ccccc2)NC(=O)N(CC(=O)N(C)Cc2ccccc2)C1=O (centres undefined)	.	3.4	11.8	.	.
COc1ccc(C2=NNC(c3cccs3)=Nc3ccc(OC)cc32)cc1	-5.4	4.9	.	.	.
COc1cccc(CNS(=O)(=O)c2ccc(S(=O)(=O)NC3CC3)cc2)c1	.	-11.3	80.5*	108.0*	0.015	AML12 tox conf=16.2
O=C(NC1CCN(C(=O)NCc2ccccc2)CC1)c1ccccc1	.	-11.2	-0.1	.	.
COc1ccccc1NC(=O)N1CCCC1C(=O)Nc1ccc2c(c1)OCO2 (centres undefined)	-9.8	-5.1	71.3*	71.2*	0.222	AML12 tox conf=7.4
O=C(CCNC(=O)C1CCN(S(=O)(=O)c2ccc(F)cc2)CC1)NCc1ccccc1	.	-15.5	2.0	.	.
CCOC(=O)C1=C(C)N=c2s/c(=C3/C(=O)Nc4ccccc43)c(=O)n2C1c1ccc(C)cc1 (centres undefined)	-7.8	-22.1	30.3	.	.
